From ChEMBL document CHEMBL4316601, “Esterase-Sensitive and pH-Controlled Carbon Monoxide Prodrugs for Treating Systemic Inflammation” (J Med Chem, 2019) come the findings set out here.

For data set [1], the target named is T1, Liver carboxylesterase (Sus scrofa, UniProt Q29550).
T1 sequence (Q29550 whole entry): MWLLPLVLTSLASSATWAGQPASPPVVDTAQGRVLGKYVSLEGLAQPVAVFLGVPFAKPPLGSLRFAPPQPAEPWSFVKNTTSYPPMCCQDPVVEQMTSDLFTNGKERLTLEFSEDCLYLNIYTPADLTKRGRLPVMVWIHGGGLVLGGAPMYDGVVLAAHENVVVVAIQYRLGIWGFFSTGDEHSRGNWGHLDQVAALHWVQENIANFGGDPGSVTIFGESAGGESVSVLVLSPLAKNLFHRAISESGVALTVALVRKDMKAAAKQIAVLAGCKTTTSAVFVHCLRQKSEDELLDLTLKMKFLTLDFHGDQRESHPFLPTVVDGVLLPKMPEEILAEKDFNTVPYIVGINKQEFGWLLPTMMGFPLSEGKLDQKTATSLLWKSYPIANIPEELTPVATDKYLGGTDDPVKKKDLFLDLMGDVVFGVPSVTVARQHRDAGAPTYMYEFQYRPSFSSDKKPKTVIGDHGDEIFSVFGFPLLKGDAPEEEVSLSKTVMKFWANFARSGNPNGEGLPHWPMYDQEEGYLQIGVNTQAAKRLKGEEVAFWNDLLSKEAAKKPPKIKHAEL
Description: Drug metabolism in PBS buffer assessed as porcine liver esterase-mediated (1S,4S)-1,4-Dimethyl-7-oxo-5,6-diphenyl-3-(phenylsulfonyl)bicyclo[2.2.1]hept-5-ene-2-carbaldehyde formation at pH 7 at 20 uM incubated for 48 hrs by HPLC analysis. The data set is classed as ADME. The following applies: pig, isolated protein, pH 7, 48 h.

In data set [2] the test system is RAW264.7. As to the kind of experiment: Cytotoxicity against mouse RAW264.7 cells assessed as reduction in cell viability at 200 uM by WST8 assay. The data set is classed as cell-based. Conditions: raw264.7, 200 µM. (In general: Formazan colour is commonly taken as a measure of viable cells.)
Data set [3] deals with RAW264.7. Description: Antiinflammatory activity in mouse RAW264.7 cells assessed as reduction in LPS-induced TNFalpha secretion at 12.5 to 100 uM preincubated for 4 hrs followed by LPS addition and measured after 1 hr by ELISA. It counts as functional, cell-based. Background: An ELISA detects its analyte on a solid surface through an enzyme-linked reagent.
The subject of data set [4] is Mus musculus. Description: Hepato-protective activity in LPS-stimulated C57BL/6 mouse assessed as reduction in LPS-induced liver injury at 10 mg/kg, ip pretreated for 30 mins followed by LPS addition and measured after 6 hrs by hematoxylin and eosin staining based assay. It counts as functional, organism-based.
Data set [5] has as its system Mus musculus. As to the kind of experiment: Antiinflammatory activity in LPS-stimulated C57BL/6 mouse assessed as inhibition of LPS-induced serum TNFalpha levels at 10 mg/kg, ip pretreated for 30 mins followed by LPS addition and measured after 6 hrs by ELISA. It counts as functional, organism-based.
For data set [6], the system named is Mus musculus. As to the kind of experiment: Hepatoprotective activity in LPS-stimulated C57BL/6 mouse assessed as reduction in LPS-induced AST levels at 10 mg/kg, ip pretreated for 30 mins followed by LPS addition and measured after 6 hrs. It counts as functional, organism-based.
Data set [7] has as its system Mus musculus. Description: Hepatoprotective activity in LPS-stimulated C57BL/6 mouse assessed as reduction in LPS-induced ALT levels at 10 mg/kg, ip pretreated for 30 mins followed by LPS addition and measured after 6 hrs. It counts as functional, organism-based.
Data set [8] can be described thus: Drug metabolism in PBS buffer assessed as half life for carbon monoxide release at pH 7 by HPLC analysis.
A short description of data set [9]: Drug metabolism in pH 7.4 PBS assessed as CO bounded myoglobin formation by measuring maximal absorption peak of deoxy-Mb incubated for 2 hrs by UV-vis absorption spectroscopy based myoglobin-CO assay.
A short description of data set [10]: Drug metabolism in pH 7.4 PBS assessed as 3',6'-dimethyl-[1,1':2',1''-terphenyl]-4'-carbaldehyde fromation by HPLC.
Data set [11] addresses T1, Liver carboxylesterase. As to the kind of experiment: Drug metabolism in PBS buffer assessed as porcine liver esterase-mediated (1S,4S)-1,4-Dimethyl-7-oxo-5,6-diphenyl-3-(phenylsulfonyl)bicyclo[2.2.1]hept-5-ene-2-carbaldehyde formation at pH 7 at 20 uM after 36 hrs by HPLC analysis. The following applies: pig, pH 7, 36 h.
Data set [12] concerns the target T1, Liver carboxylesterase. As to the kind of experiment: Drug metabolism in PBS buffer assessed as porcine liver esterase-mediated 3',6'-dimethyl-[1,1':2',1''-terphenyl]-4'-carbaldehyde formation at pH 7 at 20 uM after 36 hrs by HPLC analysis. Conditions: pig, pH 7, 36 h. An outline of the steps: (§1)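 Prodrug at a starting concentration of 20 was incubated with porcine liver esterase (3 U/mL) in PBS containing 5% DMSO at 37 °C. CO release was followed by HPLC as formation of the beta-elimination product.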

Data set [13] has as its target T1, Liver carboxylesterase. Description: Drug metabolism in PBS buffer assessed as porcine liver esterase-mediated carbon monoxide release at pH 7 at 20 uM after 36 hrs by HPLC analysis. The following applies: pig, isolated protein, pH 7, 36 h. It counts as ADME. An outline of the steps:
as §1

The nature of data set [14]: Drug metabolism in mouse serum assessed as esterase-mediated (1S,4S)-1,4-Dimethyl-7-oxo-5,6-diphenyl-3-(phenylsulfonyl)bicyclo[2.2.1]hept-5-ene-2-carbaldehyde metabolite formation by measuring half life by HPLC analysis. It counts as ADME, cell-free. An outline of the steps: (§2)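 The prodrug was incubated in mouse, rat, rabbit or human serum. HPLC followed esterase-mediated hydrolysis to the bicyclic intermediate, giving a half-life, and the subsequent beta-elimination was followed for up to 20 h.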

A short description of data set [15]: Drug metabolism in rat serum assessed as esterase-mediated (1S,4S)-1,4-Dimethyl-7-oxo-5,6-diphenyl-3-(phenylsulfonyl)bicyclo[2.2.1]hept-5-ene-2-carbaldehyde metabolite formation by measuring half life by HPLC analysis. It counts as ADME, cell-free. An outline of the steps: as §2
Data set [16] is described as follows: Drug metabolism in rabbit serum assessed as esterase-mediated (1S,4S)-1,4-Dimethyl-7-oxo-5,6-diphenyl-3-(phenylsulfonyl)bicyclo[2.2.1]hept-5-ene-2-carbaldehyde metabolite formation by measuring half life by HPLC analysis. The data set is classed as ADME, cell-free, Oryctolagus cuniculus. The procedure, abridged: as §2
A short description of data set [17]: Drug metabolism in human serum assessed as esterase-mediated (1S,4S)-1,4-Dimethyl-7-oxo-5,6-diphenyl-3-(phenylsulfonyl)bicyclo[2.2.1]hept-5-ene-2-carbaldehyde metabolite formation by measuring half life by HPLC analysis. The data set is classed as ADME, cell-free. An outline of the steps: as §2
Data set [18] can be described thus: Drug metabolism in mouse RAW264.7 cells assessed as carbon monoxide release at 50 uM after 5 hrs by COP1-based fluorescence assay. Conditions: raw264.7, 5 h. It counts as ADME, cell-based.
Data set [19] concerns RAW264.7. Description: Antiinflammatory activity in mouse RAW264.7 cells assessed as reduction in LPS-induced TNFalpha secretion preincubated for 4 hrs followed by LPS addition and measured after 1 hr by ELISA. The data set is classed as functional, cell-based.
Data set [20] concerns Mus musculus. Description: Antiinflammatory activity in LPS-stimulated ip dosed C57BL/6 mouse assessed as inhibition of LPS-induced serum TNFalpha levels pretreated for 30 mins followed by LPS addition and measured after 6 hrs by ELISA. It counts as functional, organism-based.
Data set [21] deals with Mus musculus. Description: Hepatoprotective activity in LPS-stimulated ip dosed C57BL/6 mouse assessed as reduction in LPS-induced AST levels pretreated for 30 mins followed by LPS addition and measured after 6 hrs. The data set is classed as functional, organism-based.
For data set [22], the system named is Mus musculus. Description: Hepatoprotective activity in LPS-stimulated ip dosed C57BL/6 mouse assessed as reduction in LPS-induced ALT levels pretreated for 30 mins followed by LPS addition and measured after 6 hrs. The data set is classed as functional, organism-based.
Data set [23] addresses T1, Liver carboxylesterase. Description: Drug metabolism in PBS buffer assessed as porcine liver esterase-mediated carbon monoxide release at pH 7 at 20 uM incubated for 48 hrs by HPLC analysis. The data set is classed as ADME. Conditions: pig, isolated protein, pH 7, 48 h. An outline of the steps:
as §1

Data set [24] in a line: Drug metabolism in PBS buffer assessed as (1S,4S)-1,4-Dimethyl-7-oxo-5,6-diphenyl-3-(phenylsulfonyl)bicyclo[2.2.1]hept-5-ene-2-carbaldehyde formation at pH 7 at 20 uM in absence of porcine liver esterase after 6 hrs by HPLC analysis. The procedure, abridged: (§3)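 The prodrug was incubated without porcine liver esterase for up to 6 h, in either PBS (pH 7) or simulated gastric fluid (pH ~1). HPLC monitored hydrolysis to the acetal-cleaved bicyclic intermediate.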

Data set [25] can be described thus: Drug metabolism in pH 1 SGF assessed as (1S,4S)-1,4-Dimethyl-7-oxo-5,6-diphenyl-3-(phenylsulfonyl)bicyclo[2.2.1]hept-5-ene-2-carbaldehyde formation at 20 uM in absence of porcine liver esterase after 6 hrs by HPLC analysis. An outline of the steps: as §3
Data set [26] concerns the target T1, Liver carboxylesterase. As to the kind of experiment: Drug metabolism in pH 1 SGF assessed as porcine liver esterase-mediated (1S,4S)-1,4-Dimethyl-7-oxo-5,6-diphenyl-3-(phenylsulfonyl)bicyclo[2.2.1]hept-5-ene-2-carbaldehyde formation at 20 uM after 2 mins by HPLC analysis. It counts as ADME. Conditions: pig, isolated protein, pH 1, 2 min. The procedure, abridged:
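The prodrug was incubated in simulated gastric fluid (pH ~1) containing porcine liver esterase at 37 °C. HPLC tracked formation of the hydrolysed bicyclic intermediate and of the beta-elimination product for up to 7 h.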

Data set [27] relates to RAW264.7. As to the kind of experiment: Cytotoxicity against mouse RAW264.7 cells assessed as reduction in cell viability at 50 uM uM incubated for 5 hrs by WST8 assay. The following applies: raw264.7, 5 h. The data set is classed as cell-based.

Active and inactive are the calls of the source. The rule behind the calls is not given here.

As for `CCCC(=O)OC(OC(=O)CCC)[C@@H]1[C@H](S(=O)(=O)c2ccccc2)[C@]2(C)C(=O)[C@]1(C)C(c1ccccc1)=C2c1ccccc1`, the Drug metabolism entry in data set [1] was “Metabolite_Detected”.
`Cc1cc(C=O)c(C)c(-c2ccccc2)c1-c1ccccc1`: in data set [2], the Activity result was “Non-Toxic”. Besides, in data set [3], the inhibition result is “inactive”. In addition, the outcome in [4], in data set [5], in data set [6] and in data set [7] was inactive.
In the case of `C[C@@]12C(=O)[C@](C)(C(c3ccccc3)=C1c1ccccc1)[C@@H](S(=O)(=O)c1ccccc1)[C@H]2C=O`, the T1/2 in data set [8] came to 30 min. Also, the Drug metabolism result in [9] and in [10] was “Metabolite detected” each time.
`CC(C)(C)C(=O)OC(OC(=O)C(C)(C)C)[C@@H]1[C@H](S(=O)(=O)c2ccccc2)[C@]2(C)C(=O)[C@]1(C)C(c1ccccc1)=C2c1ccccc1`: the Drug metabolism entry in [11], in data set [12] and in [13] was “Metabolite_Notdetected” throughout.
With `C[C@@]12C(=O)[C@](C)(C(c3ccccc3)=C1c1ccccc1)[C@@H](S(=O)(=O)c1ccccc1)[C@H]2C(OC(=O)C1CC1)OC(=O)C1CC1`, the Drug metabolism result in [1] is “Metabolite_Detected”.
With `CC(=O)OC(OC(C)=O)[C@@H]1[C@H](S(=O)(=O)c2ccccc2)[C@]2(C)C(=O)[C@]1(C)C(c1ccccc1)=C2c1ccccc1`, the Drug metabolism entry in data set [1] is given as “Metabolite_Detected”; in data set [18], “Metabolite_Detected”; in data set [24], “Metabolite not detected”; in [25], “Metabolite not detected”; in data set [26], “Metabolite_Detected”. In addition, the t1/2 in [14] is 3 min; in data set [15], 10 min; in data set [16] it was 30 min; in [17], 840 min; in data set [23], 30 to 480 min. Also, the inhibition result in data set [19] was “Dose-dependent effect”. In addition, the Activity entry in [20] was “Dose-dependent effect”; in [21], “Dose-dependent effect”; in data set [22] it was “Dose-dependent effect”; in data set [27] it was “Non-Toxic”. For the same compound, the outcome in data set [4] was Active.
